Hits are enriched below; roughly 2.9% of the tested compounds scored in any of these assays.
RanGTP-Impb inh = inhibitors of RanGTP-importin-beta interaction, primary screen, biochemical, FRET, CFP-Ran, YFP-importin-beta, homogeneous. inhibition, % (concentration not given with the values). AID 2216. cell-free CFP-Ran/YFP-importin-beta FRET ratio. 1.1% of 300,000 active;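 active means more than half of the replicate wells show a fall in the fluorescence ratio signal beyond about 16%, limit read from the data, passing the limit was not always enough; inconclusive means exactly half of the replicate wells pass the set limit; inactive means fewer than half of replicates pass the limit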;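 further: 0% = DMSO wells and 100% = Ran loaded with GDP instead of GTP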
proKLK7 act = activates the human kallikrein-7 zymogen; purified proKLK7, EDANS-DABCYL substrate fluorescence; 100% is mature enzyme control, 0% vehicle; 0.9% of 370,000 active; activation, % at 7 µM; AID 652039;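 active means activation above the mean of all tested compounds plus 3 SD, computed per campaign excluding outliers beyond control limits, cut at about 13% in these data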
Wee1 stabilizer = blocks degradation of human Wee1 kinase; P30291; HeLa Luc-Wee1K328M stability, luciferase luminescence; 100% = proteasome inhibitor MG132 effect; reporter increase, % at 5 µM; 1.2% of 220,000 active; AID 1321;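 active means activation above the mean of all tested compounds plus 3 SD, set per screening run, cut at about 8.8% in these data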;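 further: cells exposed to compound for 20 h before luminescence read; 0% = DMSO alone and 100% = MG132 at 30 µM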
Runt-CBFb FRET = inhibitors of human RUNX1 Runt domain binding to CBFb | Q01196+Q13951 | Cerulean-Runt/Venus-CBFb FRET ratio 530/480, 1 h | inhibition, % at 20 µM | 0.46% of 220,000 active;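 active means inhibition over about 50% at 20 µM in the single-dose screen, limit read from the data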;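 further: 0% = DMSO wells and 100% = excess unlabeled CBFb competitor control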
Target sequence (Q01196 whole entry, looked up, the tested form may be a part): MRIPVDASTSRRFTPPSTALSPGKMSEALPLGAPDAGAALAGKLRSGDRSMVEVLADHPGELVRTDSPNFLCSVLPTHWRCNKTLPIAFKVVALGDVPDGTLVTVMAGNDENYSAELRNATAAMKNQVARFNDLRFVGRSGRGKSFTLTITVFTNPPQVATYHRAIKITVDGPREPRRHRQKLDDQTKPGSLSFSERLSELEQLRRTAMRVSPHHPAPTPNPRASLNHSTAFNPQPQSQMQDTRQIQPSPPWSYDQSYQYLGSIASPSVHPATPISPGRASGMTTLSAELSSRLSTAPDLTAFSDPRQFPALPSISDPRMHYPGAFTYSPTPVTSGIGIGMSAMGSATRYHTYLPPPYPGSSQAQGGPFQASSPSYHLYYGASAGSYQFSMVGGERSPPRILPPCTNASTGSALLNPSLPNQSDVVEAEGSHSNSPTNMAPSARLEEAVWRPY
Target sequence (Q13951 whole entry, looked up, the tested form may be a part): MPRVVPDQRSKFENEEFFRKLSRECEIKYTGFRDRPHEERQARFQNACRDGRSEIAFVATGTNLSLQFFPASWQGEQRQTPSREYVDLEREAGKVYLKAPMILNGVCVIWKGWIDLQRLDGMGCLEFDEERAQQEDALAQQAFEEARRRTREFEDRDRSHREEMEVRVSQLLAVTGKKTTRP
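Buffer or medium: Tris pH 7.5 buffer with BSA. Assay system: Cerulean-labeled Runt domain protein. Amount: each fluorescent fusion protein 100 nM. Read-out basis: loss of energy transfer signal. Incubation: 1 h compound exposure, room temperature. Probe or stimulus: Venus-CBFb binding partner, 100 nM. Detection: FRET, excitation 422 nm, emission at 530 and 480 nm.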
AI-2 QS mod = modulates the Vibrio harveyi AI-2 quorum sensing system. Vibrio harveyi JMH597 AI-2 luminescence/OD600 ratio, 9 h; hits give low values; strain lacks LuxN and CqsS sensors; 0 = neutral-control median. activity change, % at 7.5 µM. 0.4% of 300,000 active. AID 2094; in the data active means activity change below about -75%, passing the limit was not always enough; inconclusive means no clear call, values can overlap the other calls;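 further: luminescence divided by OD600 gain over 9 h not by final OD600 alone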
Runt-SMMHC FRET = Runt domain-CBFb-SMMHC interaction inhibition | Cerulean-Runt/Venus-CBFb-SMMHC FRET ratio 530/480, 1 h | AID 1434 | inhibition, % at 20 µM | Q01196+Q13951 | 0.74% of 220,000 active;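 active means mean inhibition across duplicate retests at 20 µM reaching about 50%, limit read from the data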;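 further: 0% = DMSO wells and 100% = wells with excess untagged CBFb-SMMHC; inhibitors lower the FRET ratio by blocking Runt binding to CBFb-SMMHC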
An asterisk follows results filed as active; u = inconclusive; x = not tested or not shown; + = active, no number.

SMILES | RanGTP-Impb inh | proKLK7 act | Wee1 stabilizer | Runt-CBFb FRET | AI-2 QS mod | Runt-SMMHC FRET
CC(C)c1c(C(=O)N/N=C/c2ccc(OCc3ccccc3)cc2)nnn1-c1nonc1N | + | 0 | x | x | 11 | x
COc1ccc(OC)c(C2C3=C(CCCC3=O)Nc3c2c(=O)n(C)c(=O)n3C)c1 (configuration not stated) | 3 | -3 | 0 | 33 | 25 | 73*
CCCn1nc(NC(=O)CC(C)C)c2cc3ccccc3nc21 | 27* | -1 | -2 | -4 | 3 | 23
CCOC(=O)c1cc2c(=O)n3ccccc3nc2n(Cc2ccccc2Cl)c1=N | x | x | x | 39 | x | 39
CCOC(=O)C1(CC)Oc2ccccc2C(c2ccc(OC)cc2)=C1C(=O)OC (configuration not stated) | x | 1 | x | x | x | x
Cn1c(=N)c(S(=O)(=O)c2ccc(Cl)cc2)cc2c(=O)n3ccccc3nc21 | x | x | 0 | x | x | x
O=C(NCC(O)c1ccc2ccccc2c1)c1c(F)cccc1F (configuration not stated) | 0 | 0 | x | x | -75* | x
CCSc1ncc(/C=N/Nc2ccc([N+](=O)[O-])cc2)n1C | -27 | 0 | 9.6* | -16 | 22 | -23
C=CCn1c2ccccc2c(=O)c2cc(C#Cc3ccsc3)ccc21 | 24* | x | x | x | 15 | x
CCn1c(C)c(C(C)=O)c(N2CCN(c3cccc(Cl)c3)CC2)nc1=S | 29* | 0 | -1 | -38 | 5 | 54
COc1ncccc1-c1nnn(-c2ccc(Cl)nc2)n1 | 5 | -1 | 9.7* | -2 | 17 | 0
COC(=O)C1=C(C)N(Cc2cccc(C(F)(F)F)c2)C(=NCc2cc(OC)c(OC)c(OC)c2)NC1c1ccccc1 (configuration not stated) | x | 0 | x | x | x | x
CC(=O)Nc1cc(-c2ccccc2)cn2c(-c3ccc(F)cc3)cnc12 | x | -3 | x | x | x | x
COc1nc(N)c(S(=O)(=O)c2ccccc2C)cc1C#N | 5 | 0 | 7 | 20 | x | 60*
COC(=O)c1ccc(NC2CC(=O)N(c3ccccc3C)C2=O)cc1 (configuration not stated) | -2 | 1 | 3 | 0 | 9 | 2
CCc1ccc(CCNC(=O)OC2CC3CC2[C@H]2CCCCN2[C@H]3Cc2ccccc2)cc1 (some centres not stated) | x | 0 | x | x | x | x
COC(=O)c1c(NC(=O)CCS(=O)(=O)c2ccccc2)sc2c1CCN(C)C2 | 79* | 0 | x | x | 10 | x
COc1ccc(CCNC(=O)c2ccccc2NC(=O)C2=C(C)OCCS2)cc1OC | 7 | 0 | x | x | -5 | x
O=C(Cc1ccccc1)NCC1CCCO1 (configuration not stated) | 0 | 0 | 10* | -3 | 23 | -1
O=C(CN(Cc1ccccc1)S(=O)(=O)c1ccc2c(c1)OCCO2)Nc1ccc2c(c1)OCCO2 | -3 | 1 | -1 | 2 | -1 | 18
CC(C)NC(=O)N[C@@H]1C[C@@H]2O[C@@H](CO)CC[C@@H]2O[C@@H]1CCc1ccc(-c2ccc(F)cc2)cc1 | x | 0 | x | x | x | x
O=C(O)CN1C(=O)NC2(CCOc3ccccc32)C1=O (configuration not stated) | 0 | 0 | 9.8* | 5 | 23 | 38
CCN(C(=O)Cc1c(C(=O)O)n(CC)c2ccccc12)c1cccc(C(F)(F)F)c1 | 1 | 0 | x | x | 22 | x
COc1ccccc1NC(=O)c1cc2ccccc2o/c1=N\O | -2 | 1 | x | 48 | 18 | 62*
Cc1ccc(C(=O)N(C)[C@H]2C[C@H]3c4[nH]c5c(-c6cccc(C)c6)cccc5c4CCN3C[C@H]2[C@H](C)O)cc1 | x | 0 | x | x | x | x
SMILES | RanGTP-Impb inh | proKLK7 act | Wee1 stabilizer | Runt-CBFb FRET | AI-2 QS mod | Runt-SMMHC FRET
O=c1oc2ccccc2cc1-c1ccccc1 | -5 | 0 | -2 | -3 | 0 | 2
CCOC(=O)c1sc(-c2ccc(Cl)cc2Cl)nc1O | -37 | -3 | 7 | -61 | 34 | 84*
O=C(Nc1nnc(C(F)(F)F)s1)c1ccc(Br)s1 | 7 | 0 | 9.8* | -1 | 6 | 4
O=C1CCCC2=C1[C@@]1(O[C@H]3C=CC=CN23)C(=O)N(c2ccccc2)c2ccccc21 | x | 1 | x | x | x | x
O=C(O)c1ccc(C=C(c2nc3ccccc3s2)c2nc3ccccc3s2)cc1 | -1 | 0 | -3 | -6 | 3 | -2
CC(=O)c1ccc(NC(=O)COC(=O)CCN2C(=O)c3cccc([N+](=O)[O-])c3C2=O)cc1 | 13 | 1 | -2 | -3 | 3 | -3
Cc1cccc(C)c1NC(=O)C(C)N1CCCCC1 (configuration not stated) | 5 | 0 | 5 | 2 | 1 | -2
O=C(O)c1ccc2c(c1)C(=O)N(c1cccc(-c3nc4ccccc4s3)c1)C2=O | u | 0 | 11* | 1 | 5 | -12
CCOC(=O)/C=C1\SCC(=O)N1CC(=O)Nc1ccccc1OC(F)F | 150* | 1 | -2 | -3 | 9 | -4
CCn1c(C)nc2cc(C(=O)NNC(=S)Nc3ccc(C)cc3)ccc21 | 8 | 0 | 0 | 4 | 20 | 1
CCOC(=O)C1=NN(C(=O)c2ccccc2)C(O)(c2ccc(C)cc2)C1 (configuration not stated) | u | 0 | 15* | 0 | 23 | -1
CCC(C)n1c(=N)c(C#N)cc2c(=O)n3cccc(C)c3nc21 (configuration not stated) | 0 | 3 | 6 | 104* | 21 | 91*
CN(Cc1c(O)ccc2c1oc(=O)c1ccccc12)C1CCCCC1 | -4 | -3 | 0 | -9 | 23 | -35
COC(=O)[C@]12C[C@H](CC(=O)N3CCN(C(=O)c4ccco4)CC3)C(=O)N(CCc3ccc(OC)c(OC)c3)C1=C[C@H](C(C)(C)C)O[C@@H]2C | x | 0 | x | x | x | x
CN1CCN(NC(=O)c2cc(-c3ccccn3)nc3ccccc23)CC1 | x | 0 | 1 | 0 | 10 | -4
Nc1c(C(=O)OCC2CCCO2)c2nc3ccccc3nc2n1C1CCCC1 (configuration not stated) | 13 | -44 | -1 | 33 | 7 | 85*
Cc1ccc(N(C)S(=O)(=O)c2ccc3c(c2)CC(C)N3C(=O)C2CC2)cc1 (configuration not stated) | 51* | 0 | x | x | 23 | x
O=C(NC1CCCCCC1)c1cc(-c2ccccn2)nc2ccccc12 | 1 | 0 | -3 | -5 | 17 | -4
O=C(NNC(=O)c1ccccc1-n1cccc1)c1cncc(Br)c1 | x | 1 | x | x | x | x
O=C(NCCc1ccc(F)cc1)c1ccncc1 | -3 | 0 | x | x | 7 | x

Screening results deposited in PubChem by several laboratories.
